Data from ChEMBL document CHEMBL4346672, “Antimicrobial and KPC/AmpC inhibitory activity of functionalized benzosiloxaboroles” (Eur J Med Chem, 2019).
In brackets after ≈: the same amount, converted by molar mass. Activity calls are given as the source filed them. The rule behind the calls is not given here.

Columns and labels:
[1] = Dissociation constant, pKa1 of compound in 0.1 M NaOH by potentiometric analysis; type: physicochemical
Candida albicans = experiment: Antifungal activity against Candida albicans ATCC 90028 assessed as decrease in fungal cell growth at 0.78 to 12.5 mg/L incubated for 24 hrs by CLSI broth dilution method; type: functional; details: ATCC 90028, 24 h
Outline: (§1)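 Yeast broth dilution in RPMI 1640 with 2% glucose, compounds in DMSO. Yeasts pre-grown on Sabouraud dextrose agar. Growth read after 35 °C, 24 h.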

Candida tropicalis [2] = experiment: Antifungal activity against Candida tropicalis IBA 171 assessed as decrease in fungal cell growth at 0.78 to 12.5 mg/L incubated for 24 hrs by CLSI broth dilution method; type: functional; details: IBA 171, 24 h; outline: as §1
[3] = tested on: Meyerozyma guilliermondii; experiment: Antifungal activity against Candida guilliermondii IBA 155 assessed as decrease in fungal cell growth at 0.78 to 12.5 mg/L incubated for 24 hrs by CLSI broth dilution method; type: functional; details: IBA 155, 24 h; outline: as §1
Saccharomyces cerevisiae [4] = experiment: Antifungal activity against Saccharomyces cerevisiae ATCC 9763 assessed as decrease in fungal cell growth at 0.78 to 12.5 mg/L incubated for 24 hrs by CLSI broth dilution method; type: functional; details: ATCC 9763, 24 h
Outline: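 Yeast strain subcultured on Sabouraud dextrose agar for 24–48 h at 30 °C before testing. Compounds dissolved in DMSO.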

Candida parapsilosis = experiment: Antifungal activity against Candida parapsilosis ATCC 22019 assessed as diameter of zone inhibition incubated for 24 hrs by CLSI disc diffusion method; type: functional
Outline: (§2)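 Yeast disc diffusion on Mueller-Hinton agar supplemented with 2% glucose and 0.5 mg/L methylene blue. Compounds in DMSO. Yeasts subcultured on Sabouraud dextrose agar before testing. Zones read after 35 °C, 24 h.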

Candida tropicalis [5] = experiment: Antifungal activity against Candida tropicalis IBA 171 assessed as diameter of zone inhibition incubated for 24 hrs by CLSI disc diffusion method; type: functional; outline: as §2
[6] = tested on: Meyerozyma guilliermondii; experiment: Antifungal activity against Candida guilliermondii IBA 155 assessed as diameter of zone inhibition incubated for 24 hrs by CLSI disc diffusion method; type: functional; outline: as §2
Saccharomyces cerevisiae [7] = experiment: Antifungal activity against Saccharomyces cerevisiae ATCC 9763 diameter of zone inhibition incubated for 24 hrs by CLSI disc diffusion method; type: functional
Outline: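 Disc-diffusion run on Mueller-Hinton II agar with 2% glucose and 0.5 mg/L methylene blue, using compounds in DMSO. Yeast was precultured on Sabouraud dextrose agar (24–48 h, 30 °C). Zones read after 24 h at 35 °C.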

Staphylococcus aureus = experiment: Antibacterial activity against Staphylococcus aureus ATCC 6538P measured after 18 hrs by CLSI broth dilution method; type: functional
Outline: (§3)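 Broth MIC in Mueller-Hinton II broth following CLSI, compounds dissolved in DMSO. Strains subcultured twice on tryptic soy agar before testing. Growth read after 35 °C, 18 h.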

[8] = tested on: Staphylococcus epidermidis; experiment: Antibacterial activity against Staphylococcus epidermidis ATCC 12228 measured after 18 hrs by CLSI broth dilution method; type: functional; details: ATCC 12228, 18 h; outline: as §3
Enterococcus faecalis = experiment: Antibacterial activity against Enterococcus faecalis ATCC 29212 measured after 18 hrs by CLSI broth dilution method; type: functional; details: ATCC 29212, 18 h; outline: as §3
[9] = tested on: Staphylococcus epidermidis; experiment: Antibacterial activity against Staphylococcus epidermidis ATCC 12228 assessed as diameter of zone inhibition measured after 18 hrs by CLSI disc diffusion method; type: functional
Outline: (§4)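 Disc diffusion on Mueller-Hinton II agar. Compounds dissolved in DMSO. Strains stored at -80 °C and subcultured twice on tryptic soy agar before testing. Inhibition zones read after 35 °C, 18 h.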

Enterococcus faecium = experiment: Antibacterial activity against Enterococcus faecium ATCC 6057 assessed as diameter of zone inhibition measured after 18 hrs by CLSI disc diffusion method; type: functional; outline: as §4
Bacillus subtilis = experiment: Antibacterial activity against Bacillus subtilis ATCC 6633 assessed as diameter of zone inhibition measured after 18 hrs by CLSI disc diffusion method; type: functional; outline: as §4
Escherichia coli [10] = experiment: Antibacterial activity against Escherichia coli ATCC 25922 measured after 18 hrs by CLSI broth dilution method; type: functional; details: ATCC 25922, 18 h; outline: as §3
Enterobacter cloacae [11] = experiment: Antibacterial activity against Enterobacter cloacae DSM 6234 measured after 18 hrs by CLSI broth dilution method; type: functional; details: DSM 6234, 18 h; outline: as §3
[12] = tested on: Stenotrophomonas maltophilia; experiment: Antibacterial activity against Stenotrophomonas maltophilia ATCC 13637 measured after 18 hrs by CLSI broth dilution method; type: functional; details: ATCC 13637, 18 h; outline: as §3
Burkholderia cepacia = experiment: Antibacterial activity against Burkholderia cepacia ATCC 25416 measured after 18 hrs by CLSI broth dilution method; type: functional; details: ATCC 25416, 18 h; outline: as §3
Escherichia coli [13] = experiment: Antibacterial activity against Escherichia coli ATCC 25922 assessed as diameter of zone inhibition measured after 18 hrs by CLSI disc diffusion method; type: functional; outline: as §4
Proteus mirabilis [14] = experiment: Antibacterial activity against Proteus mirabilis ATCC 12453 assessed as diameter of zone inhibition measured after 18 hrs by CLSI disc diffusion method; type: functional; outline: as §4
Enterobacter cloacae [15] = experiment: Antibacterial activity against Enterobacter cloacae DSM 6234 assessed as diameter of zone inhibition measured after 18 hrs by CLSI disc diffusion method; type: functional; outline: as §4
Pseudomonas aeruginosa [16] = experiment: Antibacterial activity against Pseudomonas aeruginosa ATCC 27853 assessed as diameter of zone inhibition measured after 18 hrs by CLSI disc diffusion method; type: functional, organism-based; outline: as §4
Acinetobacter baumannii [17] = experiment: Antibacterial activity against Acinetobacter baumannii ATCC 19606 assessed as diameter of zone inhibition measured after 18 hrs by CLSI disc diffusion method; type: functional; outline: as §4
[18] = tested on: Bordetella bronchiseptica; experiment: Antibacterial activity against Bordetella bronchiseptica ATCC 4617 assessed as diameter of zone inhibition measured after 18 hrs by CLSI disc diffusion method; type: functional; outline: as §4
Klebsiella pneumoniae = experiment: Antibacterial activity against Klebsiella pneumoniae ATCC 13883 assessed as fold reduction of MIC in presence of efflux pump inhibitor PAbetaN incubated for 18 hrs by broth microdilution method; type: functional
Outline: (§5)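 MICs determined with and without PAβN at 50 mg/L in Mueller-Hinton broth containing 1 mM MgSO₄. 2-fold serial dilutions per CLSI. Fold change taken from the paired MICs after 35 °C, 18 h.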

Proteus mirabilis [19] = experiment: Antibacterial activity against Proteus mirabilis ATCC 12453 assessed as fold reduction of MIC in presence of efflux pump inhibitor PAbetaN incubated for 18 hrs by broth microdilution method; type: functional; outline: as §5
Enterobacter cloacae [20] = experiment: Antibacterial activity against Enterobacter cloacae DSM 6234 assessed as fold reduction of MIC in presence of efflux pump inhibitor PAbetaN incubated for 18 hrs by broth microdilution method; type: functional; outline: as §5
Serratia marcescens [21] = experiment: Antibacterial activity against Serratia marcescens ATCC 13880 assessed as fold reduction of MIC in presence of efflux pump inhibitor PAbetaN incubated for 18 hrs by broth microdilution method; type: functional; outline: as §5
Pseudomonas aeruginosa [22] = experiment: Antibacterial activity against Pseudomonas aeruginosa ATCC 27853 assessed as fold reduction of MIC in presence of efflux pump inhibitor PAbetaN incubated for 18 hrs microdilution method; type: functional; outline: as §5
Acinetobacter baumannii [23] = experiment: Antibacterial activity against Acinetobacter baumannii ATCC 19606 assessed as fold reduction of MIC in presence of efflux pump inhibitor PAbetaN incubated for 18 hrs by broth microdilution method; type: functional; outline: as §5
Serratia marcescens [24] = details: ATCC 13880

SMILES | pKa [1] | MIC (Candida albicans) [µg/mL] | MIC (Candida tropicalis [2]) [µg/mL] | MIC [3] [µg/mL] | MIC (Saccharomyces cerevisiae [4]) [µg/mL] | diameter of the inhibition zone (DIZ) (Candida parapsilosis) | diameter of the inhibition zone (DIZ) (Candida tropicalis [5]) | diameter of the inhibition zone (DIZ) [6] | diameter of the inhibition zone (DIZ) (Saccharomyces cerevisiae [7]) | MIC (Staphylococcus aureus) [µg/mL] | MIC [8] [µg/mL] | MIC (Enterococcus faecalis) [µg/mL] | diameter of the inhibition zone (DIZ) [9] [mm] | diameter of the inhibition zone (DIZ) (Enterococcus faecium) | diameter of the inhibition zone (DIZ) (Bacillus subtilis) [mm] | MIC (Escherichia coli [10]) [µg/mL] | MIC (Enterobacter cloacae [11]) [µg/mL] | MIC [12] [µg/mL] | MIC (Burkholderia cepacia) [µg/mL] | diameter of the inhibition zone (DIZ) (Escherichia coli [13]) | further results
C[Si]1(C)OB(O)c2cc(F)c(C=O)c(F)c21 | 4.9 | > 400 | 100 (≈ 413 µM) | 200 (≈ 826 µM) | 50 (≈ 207 µM) | inactive | inactive | inactive | inactive | 200 (≈ 826 µM) | 100 (≈ 413 µM) | 400 (≈ 1650 µM) | 22 | inactive | 14 | > 400 | > 400 | > 400 | > 400 | inactive | diameter of the inhibition zone (DIZ) (Proteus mirabilis [14]): inactive; diameter of the inhibition zone (DIZ) (Enterobacter cloacae [15]): inactive; diameter of the inhibition zone (DIZ) (Pseudomonas aeruginosa [16]): inactive; diameter of the inhibition zone (DIZ) (Acinetobacter baumannii [17]): inactive; diameter of the inhibition zone (DIZ) [18]: inactive; fold change (FC) (Klebsiella pneumoniae): 4; fold change (FC) (Proteus mirabilis [19]): 2; fold change (FC) (Enterobacter cloacae [20]): 16; fold change (FC) (Serratia marcescens [21]): 4; fold change (FC) (Pseudomonas aeruginosa [22]): 8; fold change (FC) (Acinetobacter baumannii [23]): 4; DIZ (Serratia marcescens [24]): inactive
C[Si]1(C)OB(O)c2cc(F)c(F)cc21 | 6.8 | 50 (≈ 234 µM) | 0.78 (≈ 3.64 µM) | 6.25 (≈ 29.2 µM) | 3.12 (≈ 14.6 µM) | 18 mm | 13 mm | 30 mm | 57 mm | 50 (≈ 234 µM) | 50 (≈ 234 µM) | 400 (≈ 1870 µM) | 28 | inactive | 25 | > 400 | > 400 | 400 (≈ 1870 µM) | > 400 | inactive | diameter of the inhibition zone (DIZ) (Proteus mirabilis [14]): inactive; diameter of the inhibition zone (DIZ) (Enterobacter cloacae [15]): inactive; diameter of the inhibition zone (DIZ) (Pseudomonas aeruginosa [16]): inactive; diameter of the inhibition zone (DIZ) (Acinetobacter baumannii [17]): inactive; diameter of the inhibition zone (DIZ) [18]: inactive; fold change (FC) (Klebsiella pneumoniae): 4; fold change (FC) (Proteus mirabilis [19]): 2; fold change (FC) (Enterobacter cloacae [20]): 32; fold change (FC) (Serratia marcescens [21]): 4; fold change (FC) (Pseudomonas aeruginosa [22]): 8; fold change (FC) (Acinetobacter baumannii [23]): 8; DIZ (Serratia marcescens [24]): inactive
C[Si]1(C)OB(O)c2ccc(C=O)c(F)c21 | 5.4 | 400 (≈ 1790 µM) | 200 (≈ 893 µM) | > 400 | > 400 | inactive | inactive | inactive | inactive | 25 (≈ 112 µM) | 50 (≈ 223 µM) | 400 (≈ 1790 µM) | 27 | inactive | 22 | > 400 | > 400 | > 400 | > 400 | inactive | diameter of the inhibition zone (DIZ) (Proteus mirabilis [14]): inactive; diameter of the inhibition zone (DIZ) (Enterobacter cloacae [15]): inactive; diameter of the inhibition zone (DIZ) (Pseudomonas aeruginosa [16]): inactive; diameter of the inhibition zone (DIZ) (Acinetobacter baumannii [17]): inactive; diameter of the inhibition zone (DIZ) [18]: inactive; fold change (FC) (Klebsiella pneumoniae): 4; fold change (FC) (Proteus mirabilis [19]): 4; fold change (FC) (Enterobacter cloacae [20]): 16; fold change (FC) (Serratia marcescens [21]): 16; fold change (FC) (Pseudomonas aeruginosa [22]): 4; fold change (FC) (Acinetobacter baumannii [23]): 4; DIZ (Serratia marcescens [24]): inactive
C[Si]1(C)OB(O)c2cc(C=O)cc(F)c21 | 5.6 | 400 (≈ 1790 µM) | 200 (≈ 893 µM) | > 400 | 200 (≈ 893 µM) | inactive | inactive | inactive | inactive | 25 (≈ 112 µM) | 50 (≈ 223 µM) | 400 (≈ 1790 µM) | 31 | inactive | 22 | > 400 | > 400 | > 400 | > 400 | inactive | diameter of the inhibition zone (DIZ) (Proteus mirabilis [14]): inactive; diameter of the inhibition zone (DIZ) (Enterobacter cloacae [15]): inactive; diameter of the inhibition zone (DIZ) (Pseudomonas aeruginosa [16]): inactive; diameter of the inhibition zone (DIZ) (Acinetobacter baumannii [17]): inactive; diameter of the inhibition zone (DIZ) [18]: inactive; fold change (FC) (Klebsiella pneumoniae): 8; fold change (FC) (Proteus mirabilis [19]): 4; fold change (FC) (Enterobacter cloacae [20]): 16; fold change (FC) (Serratia marcescens [21]): 8; fold change (FC) (Pseudomonas aeruginosa [22]): 4; fold change (FC) (Acinetobacter baumannii [23]): 4; DIZ (Serratia marcescens [24]): inactive
